We go through five molecules from ChEMBL document CHEMBL3046428, “Isolation, characterization and antifungal activity of major constituents of the Himalayan lichen Parmelia reticulata Tayl” (2011).

By inhibition is commonly meant the change of the read-out against control, counted positive when it falls.

Holding throughout (format): functional
Assay [1] has as its system Macrophomina phaseolina. As to the kind of experiment: Antifungal activity against Rhizoctonia bataticola assessed as growth inhibition by poisoned food technique. As to conditions: read-out: ED50 (the source's name). A digest of the protocol:
(§1)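 ED50 from poisoned-food growth inhibition on PDA at 250, 125 and 62.5 μg/mL in medium, with an acetone control. Plates were inoculated with a 5 mm mycelial disc, incubated at 28 °C, and colony diameter was measured in quadruplicate. Percent inhibition was corrected by Abbott's formula, using a correction factor from the 9 cm dish diameter, and ED50 (μg/mL) was derived by probit analysis.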

The test system of assay [2] is Athelia rolfsii. As to the kind of experiment: Antifungal activity against Athelia rolfsii assessed as growth inhibition by poisoned food technique. The following applies: Agroathelia rolfsii; read-out: ED50 (the source's name). A digest of the protocol: as §1
Assay [3] concerns Macrophomina phaseolina. Briefly: Antifungal activity against Rhizoctonia bataticola assessed as growth inhibition at 250 ug/ml by poisoned food technique. A digest of the protocol: (§2)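 Poisoned-food assay on PDA. Test material was diluted in acetone and mixed into molten medium at final 250, 125 or 62.5 μg/mL, with 1 mL acetone as control. Plates received a 5 mm mycelial disc from the front of a 2-week-old colony and were incubated at 28 °C until control growth was nearly complete. Colony diameter was measured, giving %I = (C−T)/C×100. Mean ± SD of four replicates.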

The test system of assay [4] is Athelia rolfsii. Briefly: Antifungal activity against Athelia rolfsii assessed as growth inhibition at 125 ug/ml by poisoned food technique. The following applies: Agroathelia rolfsii. A digest of the protocol:
as §2

Assay [5] has as its system Globisporangium debaryanum. Briefly: Antifungal activity against Pythium debaryanum assessed as growth inhibition at 62.5 ug/ml by poisoned food technique. The method in brief: as §2
The subject of assay [6] is Rhizoctonia solani. As to the kind of experiment: Antifungal activity against Rhizoctonia solani assessed as growth inhibition at 250 ug/ml by poisoned food technique. A digest of the protocol:
as §2

Assay [7] has as its system Fusarium udum. As to the kind of experiment: Antifungal activity against Fusarium udum assessed as growth inhibition at 62.5 ug/ml by poisoned food technique. The method in brief:
as §2

Assay [8] deals with Globisporangium debaryanum. Briefly: Antifungal activity against Pythium debaryanum assessed as growth inhibition by poisoned food technique. As to conditions: read-out: ED50 (the source's name). The method in brief:
as §1

For assay [9], the system named is Globisporangium debaryanum. Briefly: Antifungal activity against Pythium debaryanum assessed as growth inhibition at 125 ug/ml by poisoned food technique. A digest of the protocol: as §2
Assay [10] deals with Rhizoctonia solani. Briefly: Antifungal activity against Rhizoctonia solani assessed as growth inhibition at 125 ug/ml by poisoned food technique. A digest of the protocol:
as §2

Assay [11] deals with Athelia rolfsii. Briefly: Antifungal activity against Athelia rolfsii assessed as growth inhibition at 62.5 ug/ml by poisoned food technique. The following applies: Agroathelia rolfsii. A digest of the protocol: as §2
The subject of assay [12] is Macrophomina phaseolina. Briefly: Antifungal activity against Rhizoctonia bataticola assessed as growth inhibition at 62.5 ug/ml by poisoned food technique. A digest of the protocol:
as §2

Assay [13] has as its system Pythium aphanidermatum. As to the kind of experiment: Antifungal activity against Pythium aphanidermatum assessed as growth inhibition at 125 ug/ml by poisoned food technique. The method in brief:
as §2

In assay [14] the test system is Fusarium udum. As to the kind of experiment: Antifungal activity against Fusarium udum assessed as growth inhibition at 125 ug/ml by poisoned food technique. A digest of the protocol:
as §2

In assay [15] the test system is Fusarium udum. As to the kind of experiment: Antifungal activity against Fusarium udum assessed as growth inhibition by poisoned food technique. The following applies: read-out: ED50 (the source's name). The method in brief:
as §1

For assay [16], the system named is Macrophomina phaseolina. As to the kind of experiment: Antifungal activity against Rhizoctonia bataticola assessed as growth inhibition at 125 ug/ml by poisoned food technique. A digest of the protocol: as §2
Assay [17] deals with Pythium aphanidermatum. As to the kind of experiment: Antifungal activity against Pythium aphanidermatum assessed as growth inhibition at 62.5 ug/ml by poisoned food technique. A digest of the protocol:
as §2

Assay [18] deals with Rhizoctonia solani. Briefly: Antifungal activity against Rhizoctonia solani assessed as growth inhibition at 62.5 ug/ml by poisoned food technique. A digest of the protocol:
as §2

Assay [19] concerns Fusarium udum. Briefly: Antifungal activity against Fusarium udum assessed as growth inhibition at 250 ug/ml by poisoned food technique. The method in brief: as §2
Assay [20] concerns Pythium aphanidermatum. Briefly: Antifungal activity against Pythium aphanidermatum assessed as growth inhibition at 250 ug/ml by poisoned food technique. The method in brief:
as §2

Assay [21] relates to Pythium aphanidermatum. As to the kind of experiment: Antifungal activity against Pythium aphanidermatum assessed as growth inhibition by poisoned food technique. As to conditions: read-out: ED50 (the source's name). The method in brief:
as §1

The test system of assay [22] is Globisporangium debaryanum. Briefly: Antifungal activity against Pythium debaryanum assessed as growth inhibition at 250 ug/ml by poisoned food technique. The method in brief:
as §2

For assay [23], the system named is Athelia rolfsii. Briefly: Antifungal activity against Athelia rolfsii assessed as growth inhibition at 250 ug/ml by poisoned food technique. The following applies: Agroathelia rolfsii. A digest of the protocol: as §2
For assay [24], the system named is Rhizoctonia solani. As to the kind of experiment: Antifungal activity against Rhizoctonia solani assessed as growth inhibition by poisoned food technique. The following applies: read-out: ED50 (the source's name). A digest of the protocol: as §1

The structures appear in SMILES notation. Converted amounts (≈) assume the structure as drawn.

Take `C=C1C(=O)OC(CCCCCCCCCCCCC)C1C(=O)O` (racemic) [(+/-)-Protolichesterinic acid]: the EC50 in the assay on Macrophomina phaseolina [1] is 77.6 µg/mL (≈ 239 µM); in the assay on Athelia rolfsii [2] it was 61.4 µg/mL (≈ 189 µM); in [8], 16.1 µg/mL (≈ 49.5 µM); in the assay with Fusarium udum [15] it was 55.7 µg/mL (≈ 172 µM); with Pythium aphanidermatum [21], 57.1 µg/mL (≈ 176 µM); in the assay on Rhizoctonia solani [24], 23.1 µg/mL (≈ 71.2 µM). Besides, the inhibition at 250 µg/mL in the assay with Macrophomina phaseolina [3] came to 89.3%; with Rhizoctonia solani [6], 83.3%; with Fusarium udum [19], 90.3%; in the assay with Pythium aphanidermatum [20], 80.3%; in assay [22], 100%; in the assay with Athelia rolfsii [23] it was 90%. Further, the inhibition at 125 µg/mL in the assay on Athelia rolfsii [4] turned out to be 72.2%; in assay [9], 90%; with Rhizoctonia solani [10], 77%; with Pythium aphanidermatum [13], 72.3%; with Fusarium udum [14] it was 78%; with Macrophomina phaseolina [16], 50%. Also, the inhibition at 62.5 µg/mL in [5] was 78.3%; in the assay with Fusarium udum [7] it was 44.3%; with Athelia rolfsii [11], 39.3%; in the assay with Macrophomina phaseolina [12], 28.3%; in the assay with Pythium aphanidermatum [17], 44.3%; with Rhizoctonia solani [18], 67%.
With `COc1cc(C)c(C(=O)O)c(O)c1C`, the EC50 in the assay with Macrophomina phaseolina [1] was determined as 74.5 µg/mL (≈ 380 µM); in the assay with Athelia rolfsii [2] it was 116 µg/mL (≈ 589 µM); in [8], 73.8 µg/mL (≈ 376 µM); in the assay on Fusarium udum [15], 106 µg/mL (≈ 541 µM); with Pythium aphanidermatum [21], 71.1 µg/mL (≈ 362 µM); with Rhizoctonia solani [24], 50.6 µg/mL (≈ 258 µM). Also, the inhibition at 250 µg/mL in the assay with Macrophomina phaseolina [3] was 68%; in the assay with Rhizoctonia solani [6], 82%; in the assay with Fusarium udum [19], 58%; in the assay on Pythium aphanidermatum [20] it was 79.3%; in assay [22] it was 83.8%; in the assay with Athelia rolfsii [23] it was 53%. For the same molecule, the inhibition at 125 µg/mL is 44.3% in the assay with Athelia rolfsii [4]; 61.4% in [9]; 70.6% in the assay with Rhizoctonia solani [10]; 67.7% in the assay on Pythium aphanidermatum [13]; 46.5% in the assay with Fusarium udum [14]; 56.4% in the assay with Macrophomina phaseolina [16]. Besides, the inhibition at 62.5 µg/mL in assay [5] was determined as 33%; in the assay with Fusarium udum [7] it was 23.7%; with Athelia rolfsii [11] it was 28.4%; in the assay on Macrophomina phaseolina [12], 39.4%; in the assay on Pythium aphanidermatum [17], 28.4%; in the assay with Rhizoctonia solani [18], 50%.
Regarding `CC(=O)C1=C(O)C=C2Oc3c(C)c(O)c(C(C)=O)c(O)c3C2(C)C1=O` (racemic) [(+/-)-ISOUSNIC ACID], the EC50 stood at 70.4 µg/mL (≈ 204 µM) in the assay on Macrophomina phaseolina [1]; 69.6 µg/mL (≈ 202 µM) with Athelia rolfsii [2]; 71 µg/mL (≈ 206 µM) in assay [8]; 70.9 µg/mL (≈ 206 µM) with Fusarium udum [15]; 62.3 µg/mL (≈ 181 µM) in the assay on Pythium aphanidermatum [21]; 64.6 µg/mL (≈ 188 µM) in the assay with Rhizoctonia solani [24]. Also, the inhibition at 250 µg/mL with Macrophomina phaseolina [3] worked out at 87.2%; in the assay with Rhizoctonia solani [6], 86.4%; in the assay on Fusarium udum [19], 81%; with Pythium aphanidermatum [20] it was 75.4%; in assay [22], 72.1%; with Athelia rolfsii [23] it was 84%. The inhibition at 125 µg/mL with Athelia rolfsii [4] came to 66.1%; in [9], 66.2%; in the assay with Rhizoctonia solani [10] it was 73.1%; in the assay with Pythium aphanidermatum [13] it was 53.2%; with Fusarium udum [14], 63.3%; in the assay on Macrophomina phaseolina [16], 69.1%. The inhibition at 62.5 µg/mL amounted to 35.1% in assay [5]; 33.4% with Fusarium udum [7]; 32.8% in the assay with Athelia rolfsii [11]; 29.3% in the assay with Macrophomina phaseolina [12]; 46.1% in the assay on Pythium aphanidermatum [17]; 35.2% in the assay on Rhizoctonia solani [18].
As to `COC(=O)c1c(C)cc(OC(=O)c2c(C)cc(O)c(C=O)c2O)c(C)c1O` [ATRANORIN], the EC50 was 58.8 µg/mL (≈ 157 µM) in the assay with Macrophomina phaseolina [1]; 39.7 µg/mL (≈ 106 µM) in the assay on Athelia rolfsii [2]; 44.8 µg/mL (≈ 120 µM) in [8]; 50.3 µg/mL (≈ 134 µM) with Fusarium udum [15]; 105 µg/mL (≈ 280 µM) with Pythium aphanidermatum [21]; 64.6 µg/mL (≈ 173 µM) in the assay on Rhizoctonia solani [24]. In addition, the inhibition at 250 µg/mL in the assay on Macrophomina phaseolina [3] is 80%; in the assay with Rhizoctonia solani [6], 81.3%; in the assay with Fusarium udum [19], 90%; in the assay with Pythium aphanidermatum [20], 60.3%; in assay [22] it was 89.7%; in the assay with Athelia rolfsii [23] it was 100%. The inhibition at 125 µg/mL in the assay with Athelia rolfsii [4] was found to be 89.7%; in [9], 78%; with Rhizoctonia solani [10], 62%; with Pythium aphanidermatum [13] it was 43%; in the assay on Fusarium udum [14] it was 81.3%; in the assay with Macrophomina phaseolina [16], 67.7%. Moreover, the inhibition at 62.5 µg/mL in assay [5] is 56.3%; in the assay with Fusarium udum [7], 50%; in the assay on Athelia rolfsii [11], 67.3%; in the assay with Macrophomina phaseolina [12], 44.3%; in the assay on Pythium aphanidermatum [17], 22%; in the assay with Rhizoctonia solani [18], 40%.
Consider `COC(=O)c1c(C)cc(O)c(C)c1O` [ATRARIC ACID], for which the EC50 in the assay on Macrophomina phaseolina [1] was 77.2 µg/mL (≈ 394 µM); in the assay with Athelia rolfsii [2], 80.2 µg/mL (≈ 409 µM); in assay [8] it was 57 µg/mL (≈ 290 µM); with Fusarium udum [15], 82.3 µg/mL (≈ 420 µM); in the assay on Pythium aphanidermatum [21] it was 81.5 µg/mL (≈ 415 µM); with Rhizoctonia solani [24] it was 57.5 µg/mL (≈ 293 µM). In addition, the inhibition at 250 µg/mL with Macrophomina phaseolina [3] stood at 90.3%; with Rhizoctonia solani [6], 80.3%; with Fusarium udum [19] it was 80.5%; with Pythium aphanidermatum [20] it was 88.3%; in assay [22], 89.3%; in the assay on Athelia rolfsii [23] it was 74.3%. In addition, the inhibition at 125 µg/mL in the assay on Athelia rolfsii [4] was determined as 50%; in [9], 72.3%; in the assay on Rhizoctonia solani [10], 67%; in the assay on Pythium aphanidermatum [13], 50%; in the assay with Fusarium udum [14] it was 50%; in the assay with Macrophomina phaseolina [16] it was 50.3%. The inhibition at 62.5 µg/mL in assay [5] worked out at 44%; in the assay with Fusarium udum [7], 26.7%; in the assay with Athelia rolfsii [11], 33%; in the assay with Macrophomina phaseolina [12], 28.3%; with Pythium aphanidermatum [17], 22.3%; in the assay on Rhizoctonia solani [18], 46%.
